Measurements published in ChEMBL document CHEMBL2040803, “Synthesis and anticonvulsant activity of ethyl 1-(2-arylhydrazinecarboxamido)-2,2-dimethylcyclopropanecarboxylate derivatives” (Eur J Med Chem, 2012).
The source made the active and inactive calls.

Tests used:
Mus musculus [1] = assay: Anticonvulsant activity in Kunming mouse assessed as protection against maximal electroshock-induced seizures at 300 mg/kg, ip measured after 4 hrs; format: functional, organism-based; parameters: dose 300 mg/kg
Outline: (§1)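 Male Kunming mice (20 ± 2.0 g) were dosed ip at 30, 100 and 300 mg/kg as a suspension in 0.5% methylcellulose, one to four mice per dose. A 60-Hz, 50-mA current was applied through corneal electrodes for 0.25 s at 0.5 h and 4.0 h after dosing. Absence of hindlimb tonic extension counted as protection. The value is the minimal dose protecting half or more of the mice.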

Mus musculus [2] = assay: Anticonvulsant activity in Kunming mouse assessed as protection against subcutaneous pentylenetetrazol-induced clonic seizures at 300 mg/kg, ip measured after 0.5 hrs; format: functional, organism-based; parameters: dose 300 mg/kg
Outline: (§2)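 Male Kunming mice (20 ± 2.0 g) received ip doses of 30, 100 or 300 mg/kg as a suspension in 0.5% methylcellulose, one to four mice per dose. Pentylenetetrazole in 0.9% saline was injected subcutaneously. Protection meant failure to show even a threshold seizure (a single clonic spasm lasting at least 5 s), read at 0.5 h and 4.0 h. Activity was scored as the minimal dose protecting half or more of the mice.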

Mus musculus [3] = assay: Anticonvulsant activity in Kunming mouse assessed as protection against subcutaneous pentylenetetrazol-induced clonic seizures at 300 mg/kg, ip measured after 4 hrs; format: functional, organism-based; parameters: dose 300 mg/kg; outline: as §2
Mus musculus [4] = assay: Neurotoxicity in Kunming mouse at 300 mg/kg, ip after 4 hrs by rotorod test; format: toxicity, organism-based; parameters: dose 300 mg/kg, route intraperitoneal; conditions: in vivo
Outline: (§3)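 Trained male Kunming mice were given ip doses of 30, 100 or 300 mg/kg, one to four per dose. They were placed on a 1 in. knurled rod rotating at 6 rpm, and examined at 0.5 h and 4.0 h. Neurotoxicity was inability to keep balance for at least 1 min in each of four trials. The value is the minimal dose giving toxicity in half or more of the mice.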

Mus musculus [5] = assay: Neurotoxicity in Kunming mouse at 300 mg/kg, ip after 0.5 hr by rotorod test; format: toxicity, organism-based; parameters: dose 300 mg/kg, route intraperitoneal; conditions: in vivo; outline: as §3
Mus musculus [6] = assay: Anticonvulsant activity in Kunming mouse assessed as protection against maximal electroshock-induced seizures at 300 mg/kg, ip measured after 0.5 hr; format: functional, organism-based; parameters: dose 300 mg/kg; outline: as §1
Mus musculus [7] = assay: Anticonvulsant activity in ip dosed Kunming mouse assessed as protection against maximal electroshock-induced seizures; format: functional
Mus musculus [8] = assay: Anticonvulsant activity in ip dosed Kunming mouse assessed as protection against subcutaneous pentylenetetrazol-induced clonic seizures; format: functional
Mus musculus [9] = assay: Anticonvulsant activity in Kunming mouse assessed as protection against maximal electroshock-induced seizures at 100 mg/kg, ip measured after 4 hrs; format: functional, organism-based; parameters: dose 100 mg/kg; outline: as §1
Mus musculus [10] = assay: Neurotoxicity in Kunming mouse at 100 mg/kg, ip after 0.5 hr by rotorod test; format: toxicity, organism-based; parameters: dose 100 mg/kg, route intraperitoneal; conditions: in vivo; outline: as §3
Mus musculus [11] = assay: Anticonvulsant activity in Kunming mouse assessed as protection against maximal electroshock-induced seizures at 100 mg/kg, ip measured after 0.5 hr; format: functional, organism-based; parameters: dose 100 mg/kg; outline: as §1
Mus musculus [12] = assay: Anticonvulsant activity in Kunming mouse assessed as protection against subcutaneous pentylenetetrazol-induced clonic seizures at 100 mg/kg, ip measured after 0.5 hrs; format: functional, organism-based; parameters: dose 100 mg/kg; outline: as §2
Mus musculus [13] = assay: Anticonvulsant activity in Kunming mouse assessed as protection against maximal electroshock-induced seizures at 30 mg/kg, ip measured after 4 hrs; format: functional, organism-based; parameters: dose 30 mg/kg; outline: as §1
Mus musculus [14] = assay: Anticonvulsant activity in Kunming mouse assessed as protection against maximal electroshock-induced seizures at 30 mg/kg, ip measured after 0.5 hr; format: functional, organism-based; parameters: dose 30 mg/kg; outline: as §1
[15] = Neurotoxicity in ip dosed Kunming mouse measured 30 mins post compound administration by rotorod test; format: toxicity, organism-based; conditions: in vivo
Mus musculus [16] = species: Mus musculus; assay: Protective index, ratio of TD50 for neurotoxicity in Kunming mouse to ED50 for protection against MES-induced seizures in Kunming mouse; format: functional
Mus musculus [17] = assay: Protective index, ratio of TD50 for neurotoxicity in Kunming mouse to ED50 for protection against subcutaneous pentylenetetrazol-induced clonic seizures in Kunming mouse; format: functional

SMILES | Activity (Mus musculus [1]) | Activity (Mus musculus [2]) | Activity (Mus musculus [3]) | Activity (Mus musculus [4]) | Activity (Mus musculus [5]) | Activity (Mus musculus [6]) | Activity (Mus musculus [11]) | other results
CCOC(=O)C1(NC(=O)NNC(=O)c2ccc(CC)cc2)CC1(C)C (configuration not stated) | Active | Active | inactive | Non-toxic | Non-toxic | Active | – | –
CCC1(c2ccccc2)C(=O)NC(=O)NC1=O [PHENOBARBITAL] | – | – | – | – | – | – | – | ED50 (Mus musculus [7]): 21.8 mg/kg; ED50 (Mus musculus [8]): 13.2 mg/kg
CCOC(=O)C1(NC(=O)NNC(=O)c2cccs2)CC1(C)C (configuration not stated) | – | Active | Active | Toxic | – | inactive | – | Activity (Mus musculus [9]): Active; Activity (Mus musculus [10]): Toxic
CCOC(=O)C1(NC(=O)NNC(=O)c2ccc(Br)cc2)CC1(C)C (configuration not stated) | inactive | inactive | inactive | Toxic | Non-toxic | – | Active | –
CCOC(=O)C1(NC(=O)NNC(=O)c2ccc([N+](=O)[O-])cc2)CC1(C)C (configuration not stated) | inactive | inactive | inactive | Toxic | Non-toxic | – | Active | –
CCOC(=O)C1(NC(=O)NNC(=O)c2ccc(C)cc2)CC1(C)C (configuration not stated) | inactive | inactive | Active | Toxic | Non-toxic | – | Active | –
CCOC(=O)C1(NC(=O)NNC(=O)c2cc(OC)c(OC)c(OC)c2)CC1(C)C (configuration not stated) | Active | inactive | inactive | Non-toxic | Toxic | Active | – | –
CCOC(=O)C1(NC(=O)NNC(=O)c2ccccc2)CC1(C)C (configuration not stated) | inactive | Active | inactive | Non-toxic | Toxic | Active | – | –
CCOC(=O)C1(NC(=O)NNC(=O)c2ccccc2C)CC1(C)C (configuration not stated) | – | – | inactive | Non-toxic | Non-toxic | – | Active | Activity (Mus musculus [9]): Active; Activity (Mus musculus [12]): Active
CCOC(=O)C1(NC(=O)NNC(=O)c2ccc(C(C)(C)C)cc2)CC1(C)C (configuration not stated) | inactive | Active | inactive | Toxic | Non-toxic | – | Active | –
CCOC(=O)C1(NC(=O)NNC(=O)c2ccccc2Br)CC1(C)C (configuration not stated) | – | Active | Active | Non-toxic | Non-toxic | Active | – | Activity (Mus musculus [13]): Active
CCOC(=O)C1(NC(=O)NNC(=O)c2ccc(F)cc2)CC1(C)C (configuration not stated) | Active | Active | inactive | Non-toxic | Non-toxic | – | Active | –
NC(=O)N1c2ccccc2C=Cc2ccccc21 [CARBAMAZEPINE] | – | – | – | – | – | – | – | ED50 (Mus musculus [7]): 8.8 mg/kg; ED50 (Mus musculus [8]): > 100 mg/kg
CCCC(CCC)C(=O)O [VALPROIC ACID] | – | – | – | – | – | – | – | ED50 (Mus musculus [8]): 149 mg/kg
CCOC(=O)C1(NC(=O)NNC(=O)c2ccc(Cl)cc2)CC1(C)C (configuration not stated) | Active | inactive | Active | Toxic | Non-toxic | – | – | Activity (Mus musculus [14]): Active; ED50 (Mus musculus [7]): 20.1 mg/kg; ED50 (Mus musculus [8]): 335 mg/kg; TD50 at 0.5 h [15]: 382 mg/kg; Ratio TD50/ED50 (Mus musculus [16]): 19; Ratio TD50/ED50 (Mus musculus [17]): 1.1
CCC1(C)CC(=O)NC1=O (configuration not stated) [ETHOSUXIMIDE] | inactive | – | Active | Non-toxic | Non-toxic | inactive | – | Activity (Mus musculus [12]): Active
CCOC(=O)C1(NC(=O)NNC(=O)c2ccc(OC)c(OC)c2)CC1(C)C (configuration not stated) | Active | inactive | inactive | Toxic | Non-toxic | Active | – | –
CCOC(=O)C1(NC(=O)NNC(=O)c2ccc(N(C)C)cc2)CC1(C)C (configuration not stated) | Active | inactive | inactive | Toxic | Non-toxic | Active | – | –
CCOC(=O)C1(NC(=O)NNC(=O)c2ccccc2Cl)CC1(C)C (configuration not stated) | Active | Active | inactive | Toxic | Non-toxic | – | Active | –
CCOC(=O)C1(NC(=O)NNC(=O)c2cccc(C)c2)CC1(C)C (configuration not stated) | inactive | inactive | inactive | Non-toxic | Non-toxic | – | Active | –
CCOC(=O)C1(NC(=O)NNC(=O)c2ccco2)CC1(C)C (configuration not stated) | Active | inactive | inactive | Toxic | – | inactive | – | Activity (Mus musculus [10]): Toxic
CCOC(=O)C1(NC(=O)NNC(=O)c2ccc(OC)cc2)CC1(C)C (configuration not stated) | Active | – | inactive | Non-toxic | Non-toxic | Active | – | Activity (Mus musculus [12]): Active
CCOC(=O)C1(NC(=O)NNC(=O)c2cccnc2)CC1(C)C (configuration not stated) | inactive | inactive | Active | Toxic | – | inactive | – | Activity (Mus musculus [10]): Toxic
CCOC(=O)C1(NC(=O)NNC(=O)c2ccncc2)CC1(C)C (configuration not stated) | Active | inactive | inactive | Toxic | – | inactive | – | Activity (Mus musculus [10]): Toxic
CCOC(=O)C1(NC(=O)NNC(=O)c2ccccc2F)CC1(C)C (configuration not stated) | inactive | inactive | inactive | Toxic | Non-toxic | Active | – | –
